# Screens deposited in PubChem BioAssay by several laboratories.
# 697 NFkB inh = inhibitors of PMA/ionomycin-induced NF-kB reporter, 697 cells, primary screen, B-cell NF-kB inhibitor project, cell-based, luminescence, uHTS; inhibition, % at 4 µM; 330,000 compounds, 0.33% hits; 697 B-cell NF-kB luciferase reporter, 16 h; in the data active = inhibition above about 35%
# HSF1 inh = HSF1 inhibitors in luciferase reporter cells, primary screen, cell-based, NIH3T3, luminescence; activity change, negative = inhibition, % at 7.5 µM (by protocol); 300,000 compounds, 0.77% hits; NIH3T3-HGL HSE-luciferase, MG132-induced, luminescence 8 h; active compounds read low;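 active = more than half of replicate wells show activity change below -50%, luminescence cut by over half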;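 note: luciferase reports HSF-1 transcriptional activity via heat shock element; 0% = median of DMSO wells and -100% = zero luminescence signal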
# T cruzi inh = inhibitors of intracellular T. cruzi growth, primary screen, luminescence, NIH3T3 host cells | inhibition, % (concentration not given with the values) | 300,000 compounds, 1.4% hits | T. cruzi beta-gal in NIH3T3, 90 h;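 active = mean inhibition across valid replicates above about 55%, limit read from the data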;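 note: signal also drops with host cell toxicity which is not excluded here; 0% = plate median of DMSO wells and 100% = zero luminescence signal; higher percent means less beta-gal luminescence so fewer parasites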
#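 Assay system: NIH/3T3 host cells with β-galactosidase reporter T. cruzi; input: 5,000 host fibroblasts per well; compound: single 50 nL compound addition per well in DMSO; timing: ≥90 h infection period, 3 h prior cell attachment; measured by: GalScreen β-gal luminescence, detergent lysis, 60 min; evaluation: percent inhibition of parasite-derived β-gal signal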
# HSF1 activator = HSF-1 activators, primary screen, NIH3T3-HGL cells, MG132 stress, luminescence, single point; activation, % at 9 µM; AID 504408, 2011; 300,000 compounds, 1.7% hits; NIH3T3-HGL HSF-1 luciferase reporter, 8 h; 100% = twice DMSO control signal;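 active = mean replicate activation of at least 50% with a set share of replicates each reaching 50%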;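 note: 0% = median of the neutral control wells and 100% = twice that signal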
# GPR7 antag = GPR7 receptor antagonists, primary screen, cell-based, fluorescence, single concentration. Neuropeptides B/W receptor type 1 (Homo sapiens), P48145. GPR7-expressing cells, fluorescence antagonist assay. inhibition, % at 4.4 µM. 290,000 compounds, 1.1% hits; in the data active = inhibition above about 16%, passing the limit was not always enough;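 note: cells stimulated with the agonist NPW; 0% = agonist with vehicle and 100% = vehicle without agonist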
# Target sequence (P48145 whole entry, looked up): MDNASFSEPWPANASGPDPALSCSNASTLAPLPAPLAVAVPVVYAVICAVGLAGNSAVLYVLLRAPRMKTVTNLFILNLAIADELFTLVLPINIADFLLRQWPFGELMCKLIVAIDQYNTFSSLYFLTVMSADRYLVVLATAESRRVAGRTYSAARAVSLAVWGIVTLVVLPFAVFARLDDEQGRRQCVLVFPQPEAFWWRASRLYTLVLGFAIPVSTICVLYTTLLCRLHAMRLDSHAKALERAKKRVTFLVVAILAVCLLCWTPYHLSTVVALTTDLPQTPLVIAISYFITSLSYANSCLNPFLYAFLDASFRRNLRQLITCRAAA
# Jurkat NFkB inh = inhibitors of induced NF-kB luciferase reporter, primary screen, TCR NF-kB activation inhibitor project, cell-based, luminescence, uHTS. 330,000 compounds, 0.53% hits. Jurkat, PMA/ionomycin-induced NF-kB luciferase reporter. inhibition, % at 4 µM; in the data active = inhibition above about 50%
# * hit, by the source's call; ? = inconclusive; / = no result shown. In the library only some 4.8% were active in any assay of this set; here they are far more common.
SMILES,697 NFkB inh,HSF1 inh,T cruzi inh,HSF1 activator,GPR7 antag,Jurkat NFkB inh
COc1ccc(C(C)=O)cc1CC(C(=O)c1ccccc1)N(C)C (stereo unspecified),-111,-5,8,-11,-6,14
CCOc1cc2c(cc1OCC)-n1cccc1C(c1cccc(OCC)c1O)NC2 (stereo unspecified),13,29,-2,51*,1,-23
CCOc1cc(/C=C2/C(=O)NC(=O)N(c3ccc(CC)cc3)C2=O)ccc1OC(=O)c1cccs1,16,-2,0,10,-6,-3
CCn1cc(C=C2C(=O)NC(=O)NC2=O)c2ccccc21,24,-2,-11,4,-9,12
NC(=S)c1cn(C2OC(CO)C(O)C2O)c2ncnc(N)c12 (stereo unspecified),/,-67*,48,-71,4,/
COC(=O)C(C)Oc1cc(C)cc2oc(=O)c3c(c12)CCCC3 (stereo unspecified),2,7,3,14,4,-12
Cc1ccc(CN2CCCC(C(=O)c3sccc3C)C2)o1 (stereo unspecified),-7,4,66*,27,-6,-8
CCN1C(=O)NC(=O)/C(=C/c2cc(C)n(-c3sc(C)c(C)c3C#N)c2C)C1=O,2,-56*,-15,-68,4,3
CCOP(=O)(OCC)C(NS(=O)(=O)c1ccccc1)C(Cl)(Cl)Cl (stereo unspecified),3,-3,?,-9,-11,4
CC(=O)OC1C(=O)OCC23CCC4(C)OC4C2OC2CC(OC(=O)C=CC=CC(=O)OCCC1C)C3(C)C21CO1 (stereo unspecified),/,92*,/,92*,/,/
Cc1ccsc1C(=O)C1CCCN(Cc2c(C)nn(C(C)C)c2C)C1 (stereo unspecified),-17,14,62*,4,-10,6
CC1=CC2OC3CC4OC(=O)C=CC=CC(=O)OCCC(C)C(O)C(=O)OCC2(CC1O)C4(C)C31CO1 (stereo unspecified),/,92*,/,92*,/,/
N#CCCn1cc(C(=O)Nc2ccc([N+](=O)[O-])cc2)c(-c2ccccc2)n1,11,-71*,-3,-78,-4,10
O=[N+]([O-])c1ccc(NC2CCN(Cc3ccccc3)CC2)c2ccncc12,-16,-10,60*,-11,4,10
CCCCC12CNCC(C)(CNC1)C2=O,17,-2,4,-1,11,-8
O=C(c1cccn2c(=O)c3cc(Br)ccc3nc12)N1CCC2(CC1)OCCO2,3,2,3,8,-1,-5
Cc1ccc(-n2nc(C)c3c2NC(=O)CSC3c2ccc3c(c2)OCO3)cc1 (stereo unspecified),14,-63*,6,-68,10,7
CCOC(=O)c1c(NC(=O)C(c2ccccc2)c2ccccc2)sc2c1C1CCN2CC1,-2,4,55*,18,-33,1
CC(C)[C@H](NC(=O)N1C[C@H]2C[C@@H](C1)c1cccc(=O)n1C2)C(=O)Nc1ccccc1F,15,-3,7,-8,-1,1
c1cc(CCN2CCCC2)ccn1,10,-9,-4,4,-5,1
Cc1ccsc1C(=O)C1CCCN(Cc2cnc(N3CCCC3)s2)C1 (stereo unspecified),4,7,63*,4,3,1
CC(=O)O[C@@]12CO[C@@H]1C[C@H](O)[C@@]1(C)C(=O)[C@H](O)C3=C(C)[C@@H](O)C[C@@](O)([C@@H](OC(=O)c4ccccc4)C12)C3(C)C (stereo partly specified),11,-5,11,-4,-10,31
COc1cc(/C=C/[N+](=O)[O-])ccc1O,-2,234,-17,274*,-7,4
CCOc1ccc(N=Cc2c(O)n(-c3ccc(C)c(C)c3)c(=O)[nH]c2=O)cc1,-4,-8,7,6,2,-4
CC(=O)c1cn(Cc2ccccc2F)c2ccccc12,11,-4,9,14,10,38
